Laboratory results: publication PMC8798225 (Nature, 2021)

Tests used:
Ubr1 [1] = target: T1, Ubr1 (Saccharomyces cerevisiae, UniProt P19812); assay: In vitro Ubr1-dependent ubiquitination assay; assay type: biochemical; conditions: n = 2
Outline: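 Multi-turnover reaction at 30 °C in 50 mM HEPES pH 7.5, 0.15 M NaCl, 10 mM MgCl2, 5 mM ATP. It contained 0.1 µM Uba1, 4 µM Ubc2, 0.25 µM Ubr1 (wild-type or mutant at the same level), 80 µM Ub and 5 µM substrate. Substrate was Degron or Ub-Degron labelled at an added C-terminal Cys with fluorescein-5-maleimide. Reactions were stopped in SDS sample buffer and resolved by SDS-PAGE with fluorescence imaging.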

Ubc2 = target: T2, Ubc2 (Saccharomyces cerevisiae, UniProt P06104); assay: Accessibility of the catalytic cysteine; assay type: biochemical; conditions: fluorescein-5-maleimide, presence or absence of synthetic U2BR peptide; average fluorescence, n = 2
T2 sequence (P06104 1-172): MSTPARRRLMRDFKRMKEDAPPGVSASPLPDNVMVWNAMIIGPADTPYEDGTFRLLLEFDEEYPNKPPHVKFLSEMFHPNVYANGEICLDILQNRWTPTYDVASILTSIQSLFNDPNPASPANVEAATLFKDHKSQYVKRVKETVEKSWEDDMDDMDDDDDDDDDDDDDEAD

Ubr1 [2] = target: T1, Ubr1; assay: Single-turnover pulse-chase Ub transfer, elongation step; assay type: biochemical; conditions: 0.5 μM Ubr1, 30 °C, 5 min, n = 2
[3] = target: T3, Ubc2 (Saccharomyces cerevisiae), wild type (Saccharomyces cerevisiae, UniProt P06104 3-152); assay: ITC
T3 sequence: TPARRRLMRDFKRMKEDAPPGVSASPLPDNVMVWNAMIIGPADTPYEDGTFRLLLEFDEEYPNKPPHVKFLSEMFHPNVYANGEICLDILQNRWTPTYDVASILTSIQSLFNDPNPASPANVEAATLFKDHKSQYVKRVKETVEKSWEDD

T1 sequence (P19812 whole entry, one chain of several): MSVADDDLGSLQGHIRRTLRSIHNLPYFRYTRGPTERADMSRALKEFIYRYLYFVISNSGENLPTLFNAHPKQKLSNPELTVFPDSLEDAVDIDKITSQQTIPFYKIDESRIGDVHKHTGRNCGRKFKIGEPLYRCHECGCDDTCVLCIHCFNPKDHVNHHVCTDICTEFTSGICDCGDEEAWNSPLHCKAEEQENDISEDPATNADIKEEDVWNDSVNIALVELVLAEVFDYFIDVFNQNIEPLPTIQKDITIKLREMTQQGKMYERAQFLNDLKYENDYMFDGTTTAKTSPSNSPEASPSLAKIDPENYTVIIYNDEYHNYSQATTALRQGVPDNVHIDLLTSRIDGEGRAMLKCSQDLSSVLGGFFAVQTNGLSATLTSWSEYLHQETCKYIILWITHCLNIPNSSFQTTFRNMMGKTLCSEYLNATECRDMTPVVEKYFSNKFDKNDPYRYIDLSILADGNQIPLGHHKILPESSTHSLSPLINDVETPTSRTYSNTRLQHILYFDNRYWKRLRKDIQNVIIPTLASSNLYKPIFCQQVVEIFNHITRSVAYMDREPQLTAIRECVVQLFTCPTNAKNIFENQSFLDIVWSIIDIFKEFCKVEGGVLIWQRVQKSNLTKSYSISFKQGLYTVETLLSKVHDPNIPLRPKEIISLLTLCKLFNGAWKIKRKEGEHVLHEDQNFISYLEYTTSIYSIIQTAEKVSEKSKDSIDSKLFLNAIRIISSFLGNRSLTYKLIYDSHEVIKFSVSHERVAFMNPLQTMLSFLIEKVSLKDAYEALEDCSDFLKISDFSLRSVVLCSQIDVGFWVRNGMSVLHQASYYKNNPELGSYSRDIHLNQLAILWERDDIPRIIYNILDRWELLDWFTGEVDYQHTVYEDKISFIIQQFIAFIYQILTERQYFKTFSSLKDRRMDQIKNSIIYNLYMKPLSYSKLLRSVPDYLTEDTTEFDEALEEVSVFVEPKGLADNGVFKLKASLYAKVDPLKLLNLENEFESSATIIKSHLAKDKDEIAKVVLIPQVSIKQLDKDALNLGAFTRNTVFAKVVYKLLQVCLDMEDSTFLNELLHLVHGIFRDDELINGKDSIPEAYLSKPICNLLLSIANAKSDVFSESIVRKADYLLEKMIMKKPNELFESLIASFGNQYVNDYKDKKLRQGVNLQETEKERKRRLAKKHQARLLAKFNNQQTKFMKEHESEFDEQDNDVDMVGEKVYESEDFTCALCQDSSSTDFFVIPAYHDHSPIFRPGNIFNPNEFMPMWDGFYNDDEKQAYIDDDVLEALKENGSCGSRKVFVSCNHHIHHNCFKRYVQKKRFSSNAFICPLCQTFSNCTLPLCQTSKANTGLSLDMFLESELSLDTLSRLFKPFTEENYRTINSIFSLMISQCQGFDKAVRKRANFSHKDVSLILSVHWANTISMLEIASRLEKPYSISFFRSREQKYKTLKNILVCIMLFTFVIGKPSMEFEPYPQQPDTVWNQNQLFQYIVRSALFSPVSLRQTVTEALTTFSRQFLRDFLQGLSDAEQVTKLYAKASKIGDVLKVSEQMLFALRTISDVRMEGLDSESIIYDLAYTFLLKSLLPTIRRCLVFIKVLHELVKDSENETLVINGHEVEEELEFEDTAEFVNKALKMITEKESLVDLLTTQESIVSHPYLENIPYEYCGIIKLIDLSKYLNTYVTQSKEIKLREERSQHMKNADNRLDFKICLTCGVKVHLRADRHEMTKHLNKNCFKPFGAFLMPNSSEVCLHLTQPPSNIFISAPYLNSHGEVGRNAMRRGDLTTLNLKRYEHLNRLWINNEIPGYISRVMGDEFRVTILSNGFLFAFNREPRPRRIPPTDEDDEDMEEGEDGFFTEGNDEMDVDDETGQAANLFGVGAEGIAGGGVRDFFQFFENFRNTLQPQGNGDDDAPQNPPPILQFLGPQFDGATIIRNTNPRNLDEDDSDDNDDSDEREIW

U2BR peptide: free U2BR peptide (Ubr1 1165-1200), Ubc2 binding region (KERKRRLAKKHQARLLAKFNNQQTKFMKEHESEFDE; UniProt P19812 1165-1200, looked up, fragment)
inhibition of polyubiquitination by free U2BR peptide (Ubr1 [1]; increasing concentrations of synthetic U2BR peptide): inhibited polyubiquitination in a dose-dependent manner | accessibility of the catalytic cysteine (C88) of Ubc2 (Ubc2): decreased

UBLM mutant: Ubr1 Ub binding loop mutant H678A/V679A/L680A/H681A
monoubiquitinated product (Ubr1 [1]; Hs-Type-1 Degron and Type-2 Degron as substrates): accumulation of monoubiquitinated product | Ub transfer to Degron versus Ub-Degron (Ubr1 [1]; UBLM mutant of Ubr1): transferred more Ub to Degron than to Ub-Degron | polyubiquitination of Degron and Ub-Degron (effect of mutation) (Ubr1 [1]; fluorescent Degron and Ub-Degron, 30 °C, pH 7.5): substantially reduced | transfer of fluorescent Ub from Ubc2 to Ub-Degron (Ubr1 [2]): failed to transfer fluorescent Ub from Ubc2 to Ub-Degron

B1: Ubc2 (C88S): catalytically inactive Ubc2 (protein)
chain: TPARRRLMRDFKRMKEDAPPGVSASPLPDNVMVWNAMIIGPADTPYEDGTFRLLLEFDEEYPNKPPHVKFLSEMFHPNVYANGEISLDILQNRWTPTYDVASILTSIQSLFNDPNPASPANVEAATLFKDHKSQYVKRVKETVEKSWEDD
modifications: left off: His tag, N-terminal, state not stated
inhibitory effect of pre-mixed inactive Ubc2 on ubiquitination (Ubr1 [1]; increasing doses up to 12.5 μM pre-mixed with Ubr1 and Degron, then wild-type Ubc2 at 4 μM): Minimal inhibitory effects

B2: U2BR peptide (Ubr1 1165-1200) (peptide, UniProt P19812 1165-1200, looked up)
peptide: KERKRRLAKKHQARLLAKFNNQQTKFMKEHESEFDE
Kd [3]: 143 ± 45 nM

B3: N65A: N65A mutation of Ubc2 (protein, UniProt P06104 1-172, looked up, variant N65A)
Ubiquitin-conjugating enzyme …: MSTPARRRLMRDFKRMKEDAPPGVSASPLPDNVMVWNAMIIGPADTPYEDGTFRLLLEFDEEYPAKPPHVKFLSEMFHPNVYANGEICLDILQNRWTPTYDVASILTSIQSLFNDPNPASPANVEAATLFKDHKSQYVKRVKETVEKSWEDDMDDMDDDDDDDDDDDDDEAD
amount of polyubiquitinated Degron (Ubr1 [1]; Ubc2 N65A mutation): increased the amount of polyubiquitinated Degron
